Data published in ChEMBL document CHEMBL4513216, “Probing the Open Global Health Chemical Diversity Library for Multistage-Active Starting Points for Next-Generation Antimalarials” (ACS Infect Dis, 2020).

Assay: Toxicity liver stage against HepG2, at 10uM
Type: cell-based
Design: test concentration 10 uM, cell line HepG2-A16-CD81EGFP
Details: human, HepG2-A16-CD81EGFP cells; read-out: INHIBITION
Procedure, shortened: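 Uninfected HepG2-A16-CD81EGFP cells, 3 × 10^3 per well, 1536-well, plated on prespotted compound at 10 μM final, parasite-free screening media added to match infected plates; puromycin 10 μM positive, DMSO 0.5% negative; run in parallel with 48 h PbLuc assay at 37 °C, 5% CO2; viability by CellTiter-Glo luminescence, normalized to controls.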

Structure (SMILES)	cytotoxicity at 10 µM [%]
Cc1cccc(OC2CCN(C(=O)NCc3cc[nH]n3)CC2)c1C	7.41
Cc1nc(NC(=O)c2c(-n3cnnn3)sc3c2CCC3)sc1C	5.95
CCCSc1nn(CCN(C)C)c2nc3sc(C)c(CC)c3c(=O)n12	16.4
CC(C)n1ncc2c1NC(=O)CC21C(=O)Nc2cc(Cl)cc(Cl)c21 (stereo not drawn)	19.1
Nc1nc2c(c(NC(=O)Nc3cccc(Cl)c3)n1)CCCC2	-2.8
O=S(=O)(c1ccc(Cl)s1)N1CCN(Cc2nc(-c3ccco3)cs2)CC1	47.6
CCc1cnc(N2CC[C@@H]3CN(C(=O)c4ccco4)CCO[C@@H]3C2)nc1	9.22
CC(C)CNc1nc2c(cc1C(=O)NCC1CC1)CCNCC2	-2.79
CCS(=O)(=O)N1CCc2ccc(NC(=O)Nc3cccc(SC)c3)cc21	37.7
Cc1cc(C)n(C2=NC(NCCC(C)C)c3c(sc4c3CCCC4)N2)n1 (stereo not drawn)	25
CCc1ccc(-c2cc(C(F)(F)F)nc(N3CCC(N)CC3)n2)cc1	91.5
Cc1nn(C)c2c(=O)n(C(C)C)c(NCCc3ccccc3)nc12	65.3
CC(C)Nc1cc(-c2c[nH]nc2C2CCN(C(=O)C3CC3)C2)ccn1 (stereo not drawn)	85
COc1ccc(CC(=O)NC(C)c2nc3cccnc3n2C(C)C)cc1 (stereo not drawn)	-11.7
Cc1ncc(CN2CCOC(c3ccc(-c4ccccc4F)cn3)C2)s1 (stereo not drawn)	-35.7
CN(C)C(=O)C1CN(Cc2ccccn2)CCN(S(C)(=O)=O)C1 (stereo not drawn)	26.9
Cc1cc(-c2cnc(NCc3ccncc3)nc2C(C)C)on1	59.7
CC(C)NC(=O)c1cc(-c2ccc(S(C)(=O)=O)cc2)c2cnn(C)c2n1	8.3
O=c1c(Cc2ccc(Cl)cc2Cl)c(O)ccn1CC1CC1	13.6
CCN1CCC(NC(=O)CNC(C)Cn2cccn2)CC1 (stereo not drawn)	9.19
Cc1ccccc1CNc1ccc(S(N)(=O)=O)c(C(F)(F)F)c1	22.2
CCOCCOC(C)C(=O)Nc1nccn1Cc1ccccc1 (stereo not drawn)	3.94

Structure (SMILES)	cytotoxicity at 10 µM [%]
COCc1ccccc1NCc1csc(NC(C)=O)n1	-1.36
O=C(NCC(=O)N1CCN(c2ccccc2)CC1)c1sccc1C1CC1	-151
CCC(C)c1csc(NC(=O)Cc2csc(-c3nnc[nH]3)n2)n1 (stereo not drawn)	-29.6
COCC1CN(c2ccc(C#N)c(Cl)c2)CCO1 (stereo not drawn)	4.86
CCOc1ccc(-c2nc(CN(C)Cc3c(C)noc3C)cs2)cc1	38.6
Cc1nc(C)c(CNC(=O)N2CCN(c3ccc(Cl)cn3)CC2)s1	55.8
COc1c(Cl)cccc1NCc1csc(NC(C)=O)n1	57.8
COC(=O)CSCc1noc(-c2ccc(C)cc2)n1	4.13
CC(C)N(C)C(=O)c1ccc(CNc2ccncc2Cl)cc1	55.8
CCc1ncc(C(=O)NCCNc2ncnc3sccc23)s1	49.6
O=C(NCC1(O)CCSC1)c1ccoc1 (stereo not drawn)	-12.7
CCN(CC1CN(Cc2nc(C3CC3)no2)CCO1)c1cccnn1 (stereo not drawn)	14.9
c1cc(CNCc2ccnc(N3CCCC3)c2)c2c(c1)OCCCO2	26.6
O=C(CSc1nncs1)N1CCN(Cc2ccc(Cl)cc2)CC1	21.9
CCc1noc(C(C)N(C)CC(=O)Nc2ccc(Cl)c(C(F)(F)F)c2)n1 (stereo not drawn)	50.1
NC(=O)c1ccc(N2CCCCC2)c(NC(=O)c2ccc(F)cc2F)c1	-0.0472
CCc1nc(CN2CCCN(c3ncnc4ccsc34)CC2)no1	64.5
Cc1nc(CN2CCN(c3ncnc4ccccc34)CC2)no1	61.5
CC(C)(C)OC(=O)N1CCCc2ccc(NCc3cc[nH]c3)cc21	34.1
COc1ccccc1CN(C)C(=O)CN1CC(n2nc(C)cc2C)C1	21.3
CCCc1n[nH]c(C2CN(C(=O)CCCn3ccnc3C)CCO2)n1 (stereo not drawn)	6.03
N#Cc1cnc2ccccc2c1N1CCN(C(=O)C2CCC2)CC1	-2.3

Structure (SMILES)	cytotoxicity at 10 µM [%]
CN(CCN1CCCC1=O)S(=O)(=O)CC1CCCC1	10.4
CC1(C)CN=C(N2CCN(CCCN3CCOCC3)CC2)S1	-17.6
CN(CCc1cccc2ccccc12)Cc1nc(N)nc(N(C)C)n1	4.19
CN1CCN(C2CCN(c3ccnc(-c4ccccc4)n3)CC2)C1=O	59.7
c1nc(NCC2(N3CCOCC3)CCSC2)c2sccc2n1 (stereo not drawn)	59.7
O=S1(=O)CCN2C(=N1)Oc1ccc(S(=O)(=O)N3CCCC3)cc12	18.2
CS(=O)(=O)c1cccc(C(=O)NCC2(c3ccccc3)CC2)c1	1.47
Cc1ccc(-c2nc(CN(Cc3cccs3)C3CCS(=O)(=O)C3)cs2)o1 (stereo not drawn)	11.4
CC(C)CN1CCC(NC(C)c2ccccc2-n2cccn2)CC1 (stereo not drawn)	1.06
O=C(CN1CCCC(c2ccn[nH]2)C1)Nc1nc2c(s1)CCCC2 (stereo not drawn)	-43.3
NC(=O)c1ccc(N2CCCCC2)c(NC(=O)c2cc(Br)ccc2F)c1	-12.9
COc1cc(CN(C)C(=O)Cc2c(C)nn(C)c2C)ccc1OC(F)F	39.2
CC(C)NC(=O)C1CN(C(=O)N(C)C)CC12CCOCC2 (stereo not drawn)	-110
O=C(Nc1ccccc1)N1CCc2nc(C(=O)N3CCCC3)sc2CC1	11.3
CN(C)C(=O)CN1CCC2(COCc3cnc(-c4ccccc4)nc32)C1 (stereo not drawn)	-96.7
COc1cc(N2CC[C@@H](O)[C@@H]2Cc2ccccc2)ncn1	-52.1
O=C1O[C@@H]2CN(c3ccccn3)C[C@@H]2N1CCCc1ccc(F)cc1	-2.88
FC(F)(F)c1cccc(OC2CCN(Cc3c[nH]cn3)CC2)c1	-47.8
Cc1ccc(Sc2ccc(CN3CCC4(CCCNC4=O)C3)o2)cc1 (stereo not drawn)	-3.68
CCC(NC(=O)c1cc(CC(C)C)nn1C)c1cccc(C)n1 (stereo not drawn)	-116
Clc1ccccc1C1(c2ccnc(C3CCCC3)n2)CCNCC1	18.2
CNc1ccnc(N(C)Cc2cc(-c3cccs3)n[nH]2)n1	-4.57

Structure (SMILES)	cytotoxicity at 10 µM [%]
COc1ccnc(CN2CCCC(CCc3ccc(F)cc3)C2)c1OC (stereo not drawn)	50.4
CCc1nc2c(N3CCC4(CC3)CC(=O)N(CC(C)C)C4)ncnc2o1	16.2
Cc1nc(C2CCN(C)CC2)cc(N2CCOc3ccc(Cl)cc3C2)n1	-5.12
CCOc1ccc2[nH]c(=O)c(CN3CCN(S(N)(=O)=O)CC3)cc2c1	-6.39
Cc1cccnc1NCCNC(=O)c1cnc(-c2ccccn2)nc1O	26.4
CCCNC(=O)c1ccc(S(=O)(=O)NCC2(COC)CCCC2)cc1	-31.2
CC(C)c1cc(C(=O)NCCc2nc3c(s2)CCC3)n(C)n1	54.2
CCc1nc2c(NCC3COc4ccccc4C3)ncnc2o1 (stereo not drawn)	10.5
COc1ccccc1OC1CN(C(=O)c2c(C)nc3ccc(C)cn23)C1	-0.376
Cc1cc(C(=O)NC2CCCc3c2cnn3-c2cccc(C)c2C)[nH]n1 (stereo not drawn)	51.4
Cc1cc(CN(C)CC2CCCN(CCc3ccc(Cl)cc3)C2)[nH]n1 (stereo not drawn)	-12.5
C=Cc1ccc(CN2C(=O)C3(CCNCC3)Nc3ccccc32)cc1	3.39
Cc1nc(C(=O)N2CCN(c3ccc(Cl)c(Cl)c3)CC2)cs1	2.35
Cc1cccc2cc(CO)c(N3Cc4cnc(C(C)(C)C)nc4C3)nc12	10.6
CC(C)(C)n1ncc2c1NC(=O)CC2c1cccc(F)c1 (stereo not drawn)	-8.81
Cc1ccc(-c2noc(CN3CCC(N4CCNC4=O)CC3)n2)cc1	31
Cc1ccc(-c2noc(CN3CC(n4cc(C)cn4)C3)n2)cc1	-3.86
Cc1noc(NC(=O)c2cccc(Br)c2)n1	-5.3
CCCC1CCCN(Cc2csc(-c3ncccn3)n2)CC1 (stereo not drawn)	13.6
Cn1ncc(NCc2cccc(OCC(F)(F)F)c2)c(Cl)c1=O	22.1
COc1c(CNCc2ccnc(N3CCCCC3)c2)c(C)nn1C	10.1
CC1CN(CC2CCCCC2)CCN1c1ccc2nncn2n1 (stereo not drawn)	13.8

Structure (SMILES)	cytotoxicity at 10 µM [%]
Cc1nccn1CCCn1cncc1-c1ccc2c(c1)CCC(C)N2C (stereo not drawn)	-4.98
Cc1ccc(CN(CCCn2ccnc2)Cc2cc(F)ccc2F)s1	-13.2
Clc1cccc(N[C@H]2CCCN[C@H]2Cc2ccccc2)c1	89.4
COc1ccc(-c2ccc(C3CNCCO3)nc2)cc1 (stereo not drawn)	-8.88
O=C(N1CCOCC1)[C@@]12CCO[C@@H]1CCN(Cc1cccc(F)c1)C2	10.8
CCS(=O)(=O)N1C[C@@H]2CN(Cc3cccs3)CCO[C@@H]2C1	-138
CN(C)C(=O)c1n[nH]c2c1CN(Cc1nccs1)CC2	-150
Fc1cccc(O[C@@H]2C[C@H]3CN(Cc4ccncc4)CCN3C2)c1	-143
O=c1ccc2c(n1CC1CC1)CCC(NCc1cccs1)C2 (stereo not drawn)	-111
Cc1nccc(NCc2cncc3c2CCN(CC2CCOC2)C3)n1 (stereo not drawn)	-41.5
CCCS(=O)(=O)N1CCC2(CC1)CN(CC1CCOC1)c1ccccc12 (stereo not drawn)	-101
O=C(c1ccco1)N1C[C@@H]2CCN(c3cccnc3)C[C@@H]2C1	-68.3
COCCN1CCC2(CC1)CC(N1CCOCC1)c1cc(C)ccc12 (stereo not drawn)	-106
O=C(NCc1cccnc1)[C@@H]1CC[C@@H]2[C@@H](CCN2c2ncccn2)O1	-68
Cc1ccc(N2CCO[C@H]3CN(Cc4cccs4)C[C@H]32)nn1	-75.6
Cc1noc([C@H]2C[C@H]3OCC[C@H]3N(C3CCC3)C2)n1	-129
Cc1ccc(N2CCC3(CN(Cc4ccncc4)CCC3(F)F)C2)nn1 (stereo not drawn)	28.6
O=C(O)c1c(-c2cncnc2)ncc2c1CCN(Cc1cccnc1)C2	10.6
c1ccc(-c2cc(CN3C[C@H]4CC[C@@H](C3)N(CC3CCC3)C4)on2)cc1	3.27
COc1ccc(NS(=O)(=O)C=c2[nH]c(=O)n3cccc3c2=O)cc1Cl	-1.47
